Reference: ChEMBL document CHEMBL2321868, “The discovery of novel potent trans-3,4-disubstituted pyrrolidine inhibitors of the human aspartic protease renin from in silico three-dimensional (3D) pharmacophore searches” (J Med Chem, 2013)

How the values were obtained:
Gastricsin = biological target: T1, Gastricsin (Homo sapiens, UniProt P20142); assay: Inhibition of human recombinant pepsin C expressed in Escherichia coli using Dabcyl-E-R-Nle-F-L-S-F-P-EDANS as substrate incubated for 1 hr prior to substrate addition measured after 1 hr by FRET-based enzymatic assay
T1 sequence (P20142 whole entry): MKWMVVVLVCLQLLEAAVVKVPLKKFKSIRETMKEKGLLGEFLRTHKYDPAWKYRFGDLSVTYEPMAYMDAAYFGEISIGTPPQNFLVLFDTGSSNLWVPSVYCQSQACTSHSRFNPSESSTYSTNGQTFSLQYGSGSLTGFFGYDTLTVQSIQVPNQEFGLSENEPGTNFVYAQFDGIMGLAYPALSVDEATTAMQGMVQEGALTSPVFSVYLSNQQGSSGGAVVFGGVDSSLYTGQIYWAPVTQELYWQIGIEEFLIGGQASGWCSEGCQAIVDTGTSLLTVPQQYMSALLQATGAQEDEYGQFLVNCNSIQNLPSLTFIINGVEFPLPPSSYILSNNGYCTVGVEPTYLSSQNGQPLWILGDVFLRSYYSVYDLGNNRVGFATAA

[1] = Volume of distribution at steady state in jugular vein cannulated Sprague-Dawley rat at 2 mg/kg, iv by HPLC-MS analysis; format: ADME, organism-based; set-up: dose 2 mg/kg, route intravenous; conditions: in vivo, read-out: Vdss
How it was run: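 Cannulated, fed Sprague–Dawley rats were given 2 mg/kg intravenously and 6 mg/kg orally. Oral bioavailability came from the two routes. t1/2, plasma clearance and Vdss were estimated. Oral Cmax and AUC were taken over 0–24 h.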

Cathepsin E = biological target: T2, Cathepsin E (Homo sapiens, UniProt P14091); assay: Inhibition of human recombinant cathepsin-E expressed in Escherichia coli using Ac- E-D(EDANS)-KPILFFRLG-K(Dabcyl)-E-Amid as substrate incubated for 1 hr prior to substrate addition measured after 1 hr by FRET-based enzymatic assay
T2 sequence (P14091 whole entry): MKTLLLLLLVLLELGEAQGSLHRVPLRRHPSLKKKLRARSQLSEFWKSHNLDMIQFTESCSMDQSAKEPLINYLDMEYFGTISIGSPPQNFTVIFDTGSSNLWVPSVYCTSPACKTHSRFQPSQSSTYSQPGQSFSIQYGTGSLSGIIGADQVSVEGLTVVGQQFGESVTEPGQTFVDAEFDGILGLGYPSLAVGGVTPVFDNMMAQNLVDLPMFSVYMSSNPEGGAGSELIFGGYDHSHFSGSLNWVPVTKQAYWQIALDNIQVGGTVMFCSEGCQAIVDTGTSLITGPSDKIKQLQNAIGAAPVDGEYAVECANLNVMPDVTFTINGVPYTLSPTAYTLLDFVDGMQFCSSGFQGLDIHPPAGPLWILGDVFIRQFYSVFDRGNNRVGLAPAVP

Cathepsin D = Cathepsin D (Homo sapiens, UniProt P07339); assay: Inhibition of human recombinant cathepsin-D expressed in baculovirus-infected insect sf9 cells using Ac- E-D(EDANS)-KPILFFRLG-K(Dabcyl)-E-Amid as substrate incubated for 1 hr prior to substrate addition measured after 1 hr by FRET-based enzymatic assay
Chain of Cathepsin D (P07339 65-162 limits assumed): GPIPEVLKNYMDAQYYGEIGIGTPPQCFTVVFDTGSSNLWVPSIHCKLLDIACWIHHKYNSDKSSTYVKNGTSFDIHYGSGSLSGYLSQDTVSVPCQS
Chain of Cathepsin D (P07339 169-412 limits assumed): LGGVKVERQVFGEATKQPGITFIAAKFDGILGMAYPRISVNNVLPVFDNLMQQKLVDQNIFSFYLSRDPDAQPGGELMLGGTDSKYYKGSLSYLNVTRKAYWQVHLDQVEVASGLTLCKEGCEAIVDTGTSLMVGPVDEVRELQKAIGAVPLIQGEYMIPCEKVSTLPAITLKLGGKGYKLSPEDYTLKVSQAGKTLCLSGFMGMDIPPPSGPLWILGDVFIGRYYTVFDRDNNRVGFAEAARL

[2] = biological target: T3, Adrenergic receptor alpha-1 (Homo sapiens, UniProt P35348+P25100+P35368); assay: Inhibition of alpha-1 adrenoceptor (unknown origin)
T3 sequence (P35348 whole entry): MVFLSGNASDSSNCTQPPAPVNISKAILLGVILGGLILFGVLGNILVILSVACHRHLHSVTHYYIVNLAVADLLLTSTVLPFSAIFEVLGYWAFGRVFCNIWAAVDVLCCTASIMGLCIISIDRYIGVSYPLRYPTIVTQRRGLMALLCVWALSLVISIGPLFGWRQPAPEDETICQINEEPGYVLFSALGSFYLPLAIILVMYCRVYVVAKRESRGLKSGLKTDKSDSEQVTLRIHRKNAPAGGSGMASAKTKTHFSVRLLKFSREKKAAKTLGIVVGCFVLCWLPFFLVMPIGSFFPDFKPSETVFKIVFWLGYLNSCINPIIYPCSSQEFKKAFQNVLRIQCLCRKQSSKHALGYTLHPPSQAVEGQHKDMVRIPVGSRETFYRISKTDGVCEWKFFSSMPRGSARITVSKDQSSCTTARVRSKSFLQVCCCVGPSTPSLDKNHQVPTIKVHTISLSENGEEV
T3 sequence (P25100 whole entry): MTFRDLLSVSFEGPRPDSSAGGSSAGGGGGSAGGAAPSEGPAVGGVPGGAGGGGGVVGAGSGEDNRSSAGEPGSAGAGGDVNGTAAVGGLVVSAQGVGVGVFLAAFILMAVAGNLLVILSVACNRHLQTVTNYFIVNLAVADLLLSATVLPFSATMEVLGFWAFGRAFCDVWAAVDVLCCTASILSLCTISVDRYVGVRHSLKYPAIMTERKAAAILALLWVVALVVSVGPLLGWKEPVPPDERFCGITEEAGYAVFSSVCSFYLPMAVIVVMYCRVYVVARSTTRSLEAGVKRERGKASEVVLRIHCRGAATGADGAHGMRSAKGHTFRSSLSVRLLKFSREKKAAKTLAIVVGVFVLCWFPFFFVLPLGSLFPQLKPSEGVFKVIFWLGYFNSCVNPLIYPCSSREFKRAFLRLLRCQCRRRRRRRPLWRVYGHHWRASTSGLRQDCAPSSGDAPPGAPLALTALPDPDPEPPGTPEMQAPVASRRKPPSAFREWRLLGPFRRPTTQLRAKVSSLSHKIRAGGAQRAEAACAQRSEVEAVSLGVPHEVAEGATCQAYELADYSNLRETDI
T3 sequence (P35368 whole entry): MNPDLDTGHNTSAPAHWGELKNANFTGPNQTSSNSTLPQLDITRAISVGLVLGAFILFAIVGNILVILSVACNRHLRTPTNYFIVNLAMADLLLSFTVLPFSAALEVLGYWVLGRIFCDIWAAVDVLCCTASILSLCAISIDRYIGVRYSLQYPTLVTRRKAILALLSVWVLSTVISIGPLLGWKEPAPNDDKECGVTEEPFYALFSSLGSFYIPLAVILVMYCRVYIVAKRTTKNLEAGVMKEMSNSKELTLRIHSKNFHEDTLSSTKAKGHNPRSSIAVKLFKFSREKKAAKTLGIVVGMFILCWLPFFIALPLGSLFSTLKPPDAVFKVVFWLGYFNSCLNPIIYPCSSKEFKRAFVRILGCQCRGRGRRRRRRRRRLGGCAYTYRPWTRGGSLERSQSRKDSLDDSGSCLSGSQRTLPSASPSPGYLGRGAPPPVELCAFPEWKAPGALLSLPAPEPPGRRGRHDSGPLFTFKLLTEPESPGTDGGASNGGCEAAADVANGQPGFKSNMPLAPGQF

Rattus norvegicus = assay: Antihypertensive activity in double transgenic rat overexpressing human renin and human angiotensinogen assessed as reduction in mean arterial pressure at 30 mg/kg, po; format: functional, Artery
How it was run: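 Double-transgenic rats overexpressing human renin and human angiotensinogen, with telemetry. Each received a single oral dose of 6 or 30 mg/kg. The read-out was mean arterial pressure, reported as the peak change from dosing.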

IC50 (Gastricsin): > 30 µM
Vd [1]: 2.8 L/kg
IC50 (Cathepsin E): > 30 µM
IC50 (Cathepsin D): > 30 µM
IC50 [2]: > 1000 nM
SMILES: COCCCOc1cc(C(=O)N(C[C@@H]2CNC[C@H]2Cc2ccccc2)C(C)C)ccc1OC.Cl
Activity (Rattus norvegicus): 35 mmHg
